Test results taken from ChEMBL document CHEMBL1156534, “Hemopressin is an inverse agonist of CB1 cannabinoid receptors” (Proc Natl Acad Sci U S A, 2007).
Calls of active or inactive are those of the source. The calls are words filed in the database; no cut-off is given here.

Legend:
Format in all cases: functional, cell-based
[1] = target: Cannabinoid receptor 2 (Homo sapiens) (UniProt P34972); assay: Antagonist activity at CB2 receptor expressed in SKNSH cells assessed as blockade of Hu210-induced increase in antibody recognition at 100 nM by ELISA relative to control; parameters: scale not given: the % may be the effect or the level left
Sequence of Cannabinoid receptor 2 (Homo sapiens) (P34972 whole entry): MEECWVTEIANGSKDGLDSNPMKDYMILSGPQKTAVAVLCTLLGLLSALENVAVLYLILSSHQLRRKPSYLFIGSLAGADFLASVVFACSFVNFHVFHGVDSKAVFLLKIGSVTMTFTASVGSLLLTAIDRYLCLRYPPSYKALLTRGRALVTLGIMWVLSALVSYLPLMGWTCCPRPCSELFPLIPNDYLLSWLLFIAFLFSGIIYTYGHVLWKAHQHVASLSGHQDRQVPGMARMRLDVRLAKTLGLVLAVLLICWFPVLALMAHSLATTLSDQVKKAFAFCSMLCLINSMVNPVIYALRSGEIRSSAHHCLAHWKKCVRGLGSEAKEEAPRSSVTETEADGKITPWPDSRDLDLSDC

[2] = target: Cannabinoid receptor 1 (Homo sapiens) (UniProt P21554); assay: Antagonist activity at CB1 receptor expressed in Neuro 2A cells assessed as blockade of Hu210-mediated increase in number of neurite outgrowth at 10 uM after 16 hrs
Sequence of Cannabinoid receptor 1 (Homo sapiens) (P21554 whole entry): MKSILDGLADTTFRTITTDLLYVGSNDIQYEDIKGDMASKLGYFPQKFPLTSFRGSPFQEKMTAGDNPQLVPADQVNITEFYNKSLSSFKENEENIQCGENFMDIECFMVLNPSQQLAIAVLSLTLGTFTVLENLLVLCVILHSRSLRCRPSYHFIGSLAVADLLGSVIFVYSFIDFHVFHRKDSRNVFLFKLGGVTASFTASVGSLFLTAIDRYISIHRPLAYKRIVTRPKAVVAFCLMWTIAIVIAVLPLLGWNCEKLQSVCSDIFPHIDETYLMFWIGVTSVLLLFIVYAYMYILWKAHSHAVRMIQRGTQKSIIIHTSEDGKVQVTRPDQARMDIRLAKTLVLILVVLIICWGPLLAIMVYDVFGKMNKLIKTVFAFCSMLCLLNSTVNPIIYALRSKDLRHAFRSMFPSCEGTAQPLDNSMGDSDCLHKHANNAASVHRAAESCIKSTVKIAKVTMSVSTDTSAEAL
Outline: (§1)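 Neuro 2A cells transfected with Flag-tagged CB1 or CB2 were exposed 16 h in 0.1% FBS medium to 100 nM Hu-210 with or without 10 μM peptide. The percentage of cells extending neurites was scored and normalized to untreated cells (100%). Mean ± SE of triplicate experiments.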

[3] = target: T1, Type-1 angiotensin II receptor (Homo sapiens) (UniProt P30556); assay: Antagonist activity at AT1 angiotensin receptor expressed in SKNSH cells assessed as blockade of angiotensin 2-induced increase in antibody recognition at 100 nM by ELISA relative to control; parameters: scale not given: the % may be the effect or the level left
T1 sequence (whole entry): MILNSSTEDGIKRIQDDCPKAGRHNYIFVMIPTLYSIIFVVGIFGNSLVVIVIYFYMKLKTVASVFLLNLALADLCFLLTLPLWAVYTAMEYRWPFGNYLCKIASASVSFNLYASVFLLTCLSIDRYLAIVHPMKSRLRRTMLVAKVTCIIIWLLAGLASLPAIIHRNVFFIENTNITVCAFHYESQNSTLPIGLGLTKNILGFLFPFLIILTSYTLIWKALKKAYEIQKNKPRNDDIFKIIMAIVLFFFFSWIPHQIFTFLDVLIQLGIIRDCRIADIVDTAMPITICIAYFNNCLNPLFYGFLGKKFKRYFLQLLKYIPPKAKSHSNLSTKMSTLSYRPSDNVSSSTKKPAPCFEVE

[4] = target: Beta-2 adrenergic receptor (Homo sapiens) (UniProt P07550); assay: Antagonist activity at beta2 adrenergic receptor expressed in HEK293 cells assessed as blockade of secreted alkaline phosphatase activity at 1 uM after 6 hrs relative to control
Sequence of Beta-2 adrenergic receptor (Homo sapiens) (P07550 whole entry, looked up): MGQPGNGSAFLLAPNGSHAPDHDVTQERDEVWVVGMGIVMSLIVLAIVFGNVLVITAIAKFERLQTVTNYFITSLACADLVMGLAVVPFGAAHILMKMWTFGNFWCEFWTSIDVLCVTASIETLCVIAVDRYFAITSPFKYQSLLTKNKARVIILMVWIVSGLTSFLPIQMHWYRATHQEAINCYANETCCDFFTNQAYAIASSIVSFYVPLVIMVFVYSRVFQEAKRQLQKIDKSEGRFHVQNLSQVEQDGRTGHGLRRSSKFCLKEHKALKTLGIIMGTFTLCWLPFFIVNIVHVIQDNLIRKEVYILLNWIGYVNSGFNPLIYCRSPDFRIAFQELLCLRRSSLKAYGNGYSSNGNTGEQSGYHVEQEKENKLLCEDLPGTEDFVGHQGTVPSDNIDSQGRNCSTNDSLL
Outline: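 HEK-293 cells transiently co-transfected with pCRE-SeAP and a Flag-tagged receptor, 30,000 cells/well on poly-L-lysine. They were serum-starved 16–18 h, then exposed 6 h in serum-free medium to 10 μM forskolin (omitted for β2) plus the receptor agonist (100 nM), with or without peptide (1 μM). Heat-treated supernatant SeAP was read by CSPD chemiluminescence. Mean ± SEM, n = 6.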

[5] = target: Cannabinoid receptor 2 (Homo sapiens) (UniProt P34972); assay: Antagonist activity at CB2 receptor expressed in Neuro 2A cells assessed as blockade of Hu210-mediated increase in number of neurite outgrowth at 10 uM after 16 hrs; outline: as §1

Activity [1]: 108%
Activity [2]: Active
Activity [3]: 140%
Activity [4]: 0.96
Activity [5]: inactive
Compound: CC(C)C[C@H](NC(=O)[C@H](Cc1ccccc1)NC(=O)[C@H](CCCCN)NC(=O)[C@H](Cc1ccccc1)NC(=O)[C@H](CC(N)=O)NC(=O)[C@@H](NC(=O)[C@@H]1CCCN1)C(C)C)C(=O)N[C@@H](CO)C(=O)N[C@@H](Cc1cnc[nH]1)C(=O)O [HEMOPRESSIN]
